Measurements: ChEMBL document CHEMBL3272041, “Quantitative correlations between albumin binding constants and chromatographic Rm values of phenothiazine derivatives” (J Med Chem, 1977)

Tests used:
[1] = Dissociation constant, pKa of the compound by UV-visible spectrophotometer analysis; assay type: physicochemical
[2] = Oleyl alcohol-water partition coefficient, Rm of the compound measured at 0% methanol by reverse-phase thin layer chromatography; assay type: physicochemical
Method in brief: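 Reversed-phase TLC on Kieselguhr G impregnated with oleyl alcohol. Mobile phases were methanol–water with ammonia and KCl, pH* 10.5, ionic strength 0.1 M, methanol 30–55% (w/w). Each compound had 10–12 Rm determinations at each methanol concentration.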

[3] = target: T1, Albumin (Bos taurus, UniProt P02769); test: Binding affinity to bovine serum albumin by circular dichroic probe technique; assay type: ADME; settings: cattle, isolated protein
[4] = Octanol-water partition coefficient, log P of the compound; assay type: physicochemical
[5] = target: T1, Albumin; test: Binding affinity to bovine serum albumin; assay type: ADME; settings: cattle, isolated protein
[6] = target: T1, Albumin; test: Binding affinity to bovine serum albumin assessed as intrinsic binding constant; assay type: ADME; settings: cattle, isolated protein
[7] = target: T1, Albumin; test: Binding affinity to bovine serum albumin high affinity site by circular dichroic probe technique; assay type: ADME; settings: cattle, isolated protein
Method in brief: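 Displacement of sulfaethidole from its primary BSA site, followed by circular dichroism. Solutions were in 0.054 M sodium phosphate, pH 7.44 (25 °C), isotonic with NaCl. Reagent concentrations were 1.45 × 10−5 and 2.11 × 10−5 M. Spectra were scanned from 420 to 265 nm in 10-mm cells, with ellipticity read at 280–286 nm, corrected for drug effect on BSA. Apparent K came from the Klotz equation (n = 1) and was extrapolated to zero drug concentration.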

T1 sequence (P02769 whole entry): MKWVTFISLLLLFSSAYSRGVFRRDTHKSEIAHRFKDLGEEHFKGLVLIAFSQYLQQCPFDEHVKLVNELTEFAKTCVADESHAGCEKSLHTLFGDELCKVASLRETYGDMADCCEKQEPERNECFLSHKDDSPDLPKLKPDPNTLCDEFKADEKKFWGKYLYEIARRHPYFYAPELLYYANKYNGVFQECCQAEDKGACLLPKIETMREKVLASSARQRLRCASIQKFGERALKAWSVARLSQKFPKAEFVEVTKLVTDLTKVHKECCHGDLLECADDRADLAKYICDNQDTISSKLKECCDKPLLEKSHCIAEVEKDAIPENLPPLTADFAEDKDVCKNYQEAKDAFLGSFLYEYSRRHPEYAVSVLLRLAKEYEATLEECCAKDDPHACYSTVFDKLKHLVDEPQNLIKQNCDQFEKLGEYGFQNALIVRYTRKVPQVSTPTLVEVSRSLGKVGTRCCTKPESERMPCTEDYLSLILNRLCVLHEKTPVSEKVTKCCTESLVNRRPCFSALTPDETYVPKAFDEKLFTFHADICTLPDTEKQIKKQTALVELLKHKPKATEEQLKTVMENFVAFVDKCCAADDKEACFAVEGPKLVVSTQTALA

Structure (SMILES) | pKa [1] | Rm [2] | logKa [3] | logP [4] | log K [5] | log K [6] | Activity [7]
CN(C)CCCN1c2ccccc2Sc2ccc(C#N)cc21 | 9.29 | 2.94 | 4.46 |  |  |  | 
CCCC(=O)c1ccc2c(c1)N(CCCN1CCN(C)CC1)c1ccccc1S2 [BUTAPERAZINE] | 8.1 | 3.37 | 4.78 |  |  |  | 
CN(C)CCCN1c2ccccc2Sc2ccc(Cl)cc21 [CHLORPROMAZINE] |  | 4.12 | 4.98 |  |  |  | 
CC(CN1CCN(CCOCCO)CC1)CN1c2ccccc2Sc2ccccc21 (stereo not given) [DIXYRAZINE] | 8 | 2.49 | 4.21 |  |  |  | 
OCCN1CCN(CCCN2c3ccccc3Sc3ccc(C(F)(F)F)cc32)CC1 [FLUPHENAZINE] |  | 3.03 |  | 4.47 |  |  | 
CN1CCCCC1CCN1c2ccccc2Sc2ccc([S+](C)[O-])cc21 (stereo not given) [MESORIDAZINE] |  | 2.32 |  |  |  |  | 
COc1ccc2c(c1)N(CCCN(C)C)c1ccccc1S2 [METHOXYPROMAZINE] | 9.41 | 3.19 | 4.66 | 4.63 | 4.11 |  | 
CN1CCN(CCCN2c3ccccc3Sc3ccccc32)CC1 [PERAZINE] | 8.1 | 2.67 | 4.36 | 3.8 | 4.32 | 3.33 | 
N#Cc1ccc2c(c1)N(CCCN1CCC(O)CC1)c1ccccc1S2 [PERICIAZINE] | 8.5 | 2.17 | 4.12 |  |  |  | 
OCCN1CCN(CCCN2c3ccccc3Sc3ccc(Cl)cc32)CC1 [PERPHENAZINE] | 7.9 | 2.74 | 4.2 | 3.92 |  |  | 
CN1CCN(CCCN2c3ccccc3Sc3ccc(Cl)cc32)CC1 [PROCHLORPERAZINE] |  | 3.38 | 4.59 |  |  | 3.7 | 
CN(C)CCCN1c2ccccc2Sc2ccccc21 [PROMAZINE] | 9.42 | 3.43 | 4.54 | 4.68 | 3.95 | 3.45 | 
CCc1nnc(NS(=O)(=O)c2ccc(N)cc2)s1 [SULFAETHIDOLE] |  |  |  |  |  |  | 2.1 ×10⁵ L/mol
CSc1ccc2c(c1)N(CCC1CCCCN1C)c1ccccc1S2 (stereo not given) [THIORIDAZINE] |  | 4.51 | 5.15 |  |  |  | 
CN1CCN(CCCN2c3ccccc3Sc3ccc(C(F)(F)F)cc32)CC1 [TRIFLUOPERAZINE] |  | 3.55 | 4.67 |  |  |  | 
CN(C)CCCN1c2ccccc2Sc2ccc(C(F)(F)F)cc21 [TRIFLUPROMAZINE] |  | 4.24 | 5.17 |  | 4.58 | 3.99 | 
